Activity calls are given as the source filed them. The rule behind the calls is not given here.
Assays:
Escherichia coli = assay: Inhibition of Escherichia coli RNA polymerase at 200 uM preincubated for 10 mins prior to DNA template and NTPs addition measured after 10 mins by [5,6-3H]-UTP incorporation assay relative to control
In short: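 E. coli RNA polymerase holoenzyme (1 unit) in 40 mM Tris-HCl pH 7.5, 150 mM KCl, 10 mM MgCl2, 10 mM DTT, 0.1% CHAPS, RNase inhibitor, 2% final DMSO; preincubated with compound 10 min at 25 °C; started with plasmid DNA template plus 400 µM ATP/CTP/GTP, 100 µM UTP and [5,6-3H]-UTP, 10 min at 37 °C; TCA-precipitated RNA counted by scintillation.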

[1] = Inhibition of Pseudomonas aeruginosa recombinant His6-tagged PqsD expressed in Escherichia coli BL21(lambda DE3) assessed as anthraniloyl-CoA and beta-ketodecanoic acid conversion to heptyl-4-hydroxyquinoline preincubated for 10 mins prior to substrate addition by LC-MS/MS analysis
In short: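 HHQ formation from anthraniloyl-CoA and β-ketodecanoic acid by purified PqsD (0.1 µM) in 0.05 M MOPS pH 7.0, 0.005% Triton X-100, 0.5% final DMSO; 10 min preincubation with inhibitor at 37 °C, started with anthraniloyl-CoA (5 µM final) and β-ketodecanoic acid (70 µM final); HHQ quantified by LC-MS, DMSO control set to 100%; triplicates.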

Pseudomonas aeruginosa [2] = assay: Binding affinity to Pseudomonas aeruginosa recombinant His6-tagged PqsD ACoA-channel expressed in Escherichia coli BL21(lambda DE3) at 25 uM after 30 mins by LC-ESI-MS analysis
In short: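 PqsD (25 µM) preincubated 30 min at 37 °C with compound (25 µM) in 0.05 M Tris-HCl pH 8.0, 0.5% DMSO; DTT added, then reversed-phase HPLC (C8, water/acetonitrile with 0.05% TFA gradient, 45 °C) coupled to ESI high-resolution TOF MS to detect intact protein–inhibitor adduct mass.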

Pseudomonas aeruginosa [3] = assay: Binding affinity to tryptically digested Pseudomonas aeruginosa recombinant His6-tagged PqsD ACoA-channel expressed in Escherichia coli BL21(lambda DE3) at 10 uM after 60 mins by MALDI-TOF-MS analysis
In short: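 PqsD (10 µM) and compound (10 µM) preincubated 60 min at 37 °C in 0.05 M MOPS pH 7.0, 0.005% Triton X-100, 0.5% DMSO; buffer exchanged to 0.05 M NH4HCO3 pH 8.1 by diafiltration, trypsin digestion overnight, DTT added; peptides analysed by MALDI-TOF in positive reflector mode, tracking the Cys112-containing fragment.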

Pseudomonas aeruginosa [4] = assay: Binding affinity to Pseudomonas aeruginosa recombinant His6-tagged PqsD expressed in Escherichia coli BL21(lambda DE3) at 100 uM by SPR analysis
In short: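 SPR: wild-type or R223A mutant PqsD amine-coupled to CMD500M chip (5000-6000 RU) at 12 °C; running buffer 50 mM MOPS pH 8.0, 150 mM NaCl, 5% DMSO, 0.1% Triton X-100; compounds at 100 µM final injected twice, 120 s association, 300 s dissociation, 50 µL/min; double referencing with blanks and DMSO calibration.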

Pseudomonas aeruginosa [5] = assay: Competitive binding affinity to Pseudomonas aeruginosa recombinant His6-tagged PqsD ACoA-channel expressed in Escherichia coli BL21(lambda DE3) at 100 uM by SPR analysis in presence of (2-nitrophenyl)methanol
In short: (§1)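 SPR competition: amine-coupled PqsD on CMD500M chip preincubated by adding competitor (100 µM) to running buffer (50 mM MOPS pH 8.0, 150 mM NaCl, 5% DMSO, 0.1% Triton X-100), flushed at 50 µL/min until stable; test compounds (100 µM) then injected twice at 10 µL/min, 120 s association, 300 s dissociation.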

Pseudomonas aeruginosa [6] = assay: Competitive binding affinity to Pseudomonas aeruginosa recombinant His6-tagged PqsD ACoA-channel expressed in Escherichia coli BL21(lambda DE3) at 100 uM by SPR analysis in presence of (2-nitrophenyl)(phenyl)methanol; in short: as §1
Pseudomonas aeruginosa [7] = assay: Competitive binding affinity to Pseudomonas aeruginosa recombinant His6-tagged PqsD ACoA-channel expressed in Escherichia coli BL21(lambda DE3) at 1 mM by saturation transfer difference NMR analysis in presence of (2-nitrophenyl)(phenyl)methanol
Pseudomonas aeruginosa [8] = assay: Inhibition of anthraniloyl coenzyme A binding to Pseudomonas aeruginosa recombinant His6-tagged PqsD ACoA-channel expressed in Escherichia coli BL21(lambda DE3) by SPR analysis
[9] = Binding affinity to Pseudomonas aeruginosa recombinant His6-tagged PqsD expressed in Escherichia coli BL21(lambda DE3) measured every 180 seconds by isothermal titration calorimetric analysis
In short: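 ITC at 25 °C in PBS pH 7.4, 10% glycerol, 5% DMSO; 100 µM His6-PqsD in cell titrated with 2 µL injections of 1.0 mM ligand every 180 s; ligand diluted 1:20 from 20 mM DMSO stock; protein quantified by A280 (ε 17,780 M−1 cm−1); stoichiometry and KD fitted.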

Pseudomonas aeruginosa [10] = assay: Binding affinity to Pseudomonas aeruginosa recombinant His6-tagged PqsD R223A mutant expressed in Escherichia coli BL21(lambda DE3) at 100 uM by SPR analysis
In short: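 Recombinant His6-PqsD R223A (E. coli BL21(λDE3), Ni-NTA purified) amine-coupled to CMD500M chip at 5000-6000 RU. Compounds diluted from 10 mM DMSO stock to 100 µM final in running buffer (50 mM MOPS pH 8.0, 150 mM NaCl, 5% DMSO, 0.1% Triton X-100). Run at 12 °C, 50 µL/min. Each compound injected twice, 120 s association, 300 s dissociation. Data double-referenced against blanks and DMSO calibration.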

Compound | IC50 [1] | Activity (Pseudomonas aeruginosa [6]) | other results
COc1ccc(-c2cc(NC(=O)N[C@@H](C)C(=O)O)c(C(=O)O)s2)cc1 | 2 µM | – | inhibition (Escherichia coli): 10%
COc1ccc(-c2cc(NC(=O)N[C@H](C)C(=O)O)c(C(=O)O)s2)cc1 | 54 µM | – | –
O=C(CCl)Nc1ccc(-c2cc(NC(=O)N[C@@H](Cc3ccccc3)C(=O)O)c(C(=O)O)s2)cc1 | 2 µM | – | Activity (Pseudomonas aeruginosa [2]): Active; Activity (Pseudomonas aeruginosa [3]): Active
NC(=O)Nc1cc(-c2ccc(Oc3ccccc3)cc2)sc1C(=O)O | 20 µM | Active | Activity (Pseudomonas aeruginosa [4]): Active; Activity (Pseudomonas aeruginosa [5]): Active
COc1ccc(-c2cc(NC(=O)N[C@@H](Cc3ccccc3)C(=O)O)c(C(=O)O)s2)cc1 | 0.5 µM | Active | Activity (Pseudomonas aeruginosa [7]): Active; inhibition (Escherichia coli): 10%
COc1ccc(-c2cc(NC(=O)NCC(=O)O)c(C(=O)O)s2)cc1 | 7 µM | – | –
COc1ccc(-c2cc(NC(=O)N[C@H](Cc3ccccc3)C(=O)O)c(C(=O)O)s2)cc1 | 26 µM | – | –
COc1ccc(-c2cc(NC(=O)NCCC(=O)O)c(C(=O)O)s2)cc1 | 37 µM | – | –
COc1ccc(-c2cc(NC(=O)NC(C)(C)C(=O)O)c(C(=O)O)s2)cc1 | 56 µM | – | –
CCN(Cc1ccccc1)C(=O)Nc1cc(-c2ccc(OC)cc2)sc1C(=O)O | 6 µM | Active | Activity (Pseudomonas aeruginosa [4]): Active; inhibition (Pseudomonas aeruginosa [8]): Active; Kd [9]: 6.3 µM; Activity (Pseudomonas aeruginosa [5]): inactive
COc1ccc(-c2cc(NC(=O)NCCc3ccccc3)c(C(=O)O)s2)cc1 | 58 µM | – | –
COc1ccc(-c2cc(NC(N)=O)c(C(=O)O)s2)cc1 | 170 µM | Active | RU (Pseudomonas aeruginosa [4]): 25; RU (Pseudomonas aeruginosa [10]): 6

Source: ChEMBL document CHEMBL3085679, “Combining in silico and biophysical methods for the development of Pseudomonas aeruginosa quorum sensing inhibitors: an alternative approach for structure-based drug design” (J Med Chem, 2013)
